Assay outcomes as filed in PubChem BioAssay.
In the library only some 1.9% were active in any assay of this set; here they are far more common.
PP1 counter – blocks human PP1-alpha phosphatase, a PP5 counter-screen; purified PP1alpha, OMFP fluorescence; AID 2235; hit rate 0.9% among 320,000; inhibition, % at 6.7 µM;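 active means inhibition above the mean inhibition of all tested compounds plus 3 SD, computed separately for each screening campaign, cut at about 15% in these data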
LMPTP inh – LMPTP (human) inhibition; hit rate 0.22% among 360,000; inhibition, % at 20 µM; recombinant LMPTP-A, OMFP fluorogenic substrate, fluorescence intensity; P24666;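 active means compounds that cut the enzyme signal by at least half of the control window in the single-dose screen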;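 further: plate controls were DMSO wells with enzyme plus substrate for no effect and substrate without enzyme for full effect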
Target sequence (P24666 whole entry, looked up): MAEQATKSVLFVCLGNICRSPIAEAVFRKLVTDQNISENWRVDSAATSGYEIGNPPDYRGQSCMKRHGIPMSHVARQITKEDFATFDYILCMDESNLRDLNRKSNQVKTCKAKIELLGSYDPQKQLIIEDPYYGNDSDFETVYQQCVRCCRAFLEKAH
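material = LMPTP-A | quantity = 0.625 nM enzyme | reagent = OMFP substrate, 400 µM final | buffer or medium = Bis-Tris pH 6.0, DTT, detergent | detection = endpoint fluorescence intensity from OMFP dephosphorylation | dosing = single 20 µM dose | read-out basis = % inhibition relative to no-enzyme and uninhibited control wells | control set = no-enzyme and uninhibited controls | timing = 50 min at room temperature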
Scp1 inh – inhibitors of human Scp-1 phosphatase. Q9GZU7. Recombinant Scp1, phosphopeptide, malachite green phosphate absorbance. inhibition, % at 20 µM. hit rate 0.88% among 340,000;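 active means inhibition above about 50% at 20 µM, limit read from the data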;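 further: plate controls were DMSO wells with enzyme for no effect and wells lacking enzyme for full effect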
Target sequence (Q9GZU7 76-261 limits assumed): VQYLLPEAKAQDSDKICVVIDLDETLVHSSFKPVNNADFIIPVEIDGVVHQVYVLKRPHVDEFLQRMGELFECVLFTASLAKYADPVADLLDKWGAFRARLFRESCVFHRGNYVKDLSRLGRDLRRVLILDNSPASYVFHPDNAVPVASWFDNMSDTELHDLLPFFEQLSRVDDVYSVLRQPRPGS
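Test system: SCP-1 phosphatase catalytic domain, residues 76-261; measured by: colorimetric phosphate reagent with accelerator and stabiliser, absorbance at 630 nm; timing: enzyme reaction 45 min at room temperature, colour 5 min, stabilisation 30 min; also added: Phosphorylated 17-residue peptide substrate; compound dosing: one concentration, 20 µM, with 1.0% DMSO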
PP5 primary – blocks human protein phosphatase 5 activity. P53041. purified PP5c, OMFP substrate fluorescence. inhibition, % at 6.7 µM. hit rate 0.18% among 320,000;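 active means inhibition above the campaign's mean inhibition across all tested compounds plus 3 SD, cut at about 9.5% in these data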;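 further: 0% = DMSO only and 100% = 100 µM cantharidin control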
STEP inh – STEP (human) phosphatase inhibition | P54829 | recombinant STEP, OMFP fluorogenic substrate, fluorescence | inhibition, % at 20 µM | hit rate 0.25% among 360,000 | AID 588621;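 active means inhibition at 20 µM, scaled per plate between control wells, above about 37%, limit read from the data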;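 further: 0% = DMSO with enzyme and substrate and 100% = substrate only without enzyme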
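Assay system: isolated STEP enzyme / Timing: 20 min at room temperature, dark / Doses: 20 µM, 1% DMSO / Technique: fluorescence intensity, excitation 480 nm, emission 540 nm / Reagent: fluorogenic phosphatase substrate OMFP at 25 µM final / Measure: percent inhibition scaled to no-enzyme and uninhibited-enzyme controls, plate-pattern corrected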
Scp-1 conf – Scp-1 (human) inhibition, single-dose confirmed | recombinant SCP-1 catalytic domain, phosphate release, malachite green absorbance | inhibition, % at 20 µM | shares compounds with Scp1 inh | hit rate 61% among 2,500;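 further: plate controls were DMSO with enzyme for no effect and buffer wells lacking enzyme for full effect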
MG interference – interferes with malachite green readout, flagging false Scp-1 hits | 2,500 tested, under 10 active | apparent inhibition (interference), % at 20 µM | AID 540313 | Colorimetric interference counterscreen, malachite green absorbance 630 nm | shares compounds with Scp1 inh;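 further: compounds added after enzyme reaction finished so only phosphate colour detection is probed; plate controls were DMSO wells with completed Scp-1 reaction for no effect and substrate wells lacking enzyme for full effect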
Scp1 DSF – Scp-1 (human) binding by thermal shift; Recombinant SCP1, Sypro Orange thermal shift Tm; hit rate 25% among 1,500; AID 540329; shares compounds with Scp1 inh; thermal shift relative to vanadate control, % at 40 µM;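 active means substances whose mean melting-temperature shift, as a percentage of the reference inhibitor's shift, reaches about 5.3%, limit read from the data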;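 further: 0% = Tm of DMSO wells and 100% = Tm with sodium orthovanadate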
An asterisk follows results filed as active; · = not tested or not shown.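 How the source made its calls, unless noted: active means inhibition of at least 30% at 20 µM; inactive means the rest.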

SMILES	PP1 counter	LMPTP inh	Scp1 inh	PP5 primary	STEP inh	Scp-1 conf	MG interference	others
CCCCCCn1c(-c2ccco2)nc2oc3cc(OC)ccc3c(=O)c2c1=O	-1	5	56*	1	1	50*	-5	Scp1 DSF=0
C[N+]1(C)CCC(=C2c3ccccc3CC(=O)c3sccc32)CC1	0	0	97*	2	5	3	-3
CC1CCc2c(sc3ncnc(SCC(=O)Nc4ccc(C(=O)O)cc4)c23)C1 (stereo not drawn)	-2	36	-5	-1	2	·	·
COc1ccc(-c2ccc(/C=N/NC(=O)c3cccnc3)o2)c([N+](=O)[O-])c1	·	53*	96*	·	32	82*	-12	Scp1 DSF=4
COC(=O)c1c(C)cc(O)cc1O	0	-1	-4	2	1	·	·
O=C(NC(Cc1ccccc1)c1nc2ccccc2[nH]1)C1CC(=O)N(c2ccc3c(c2)OCCO3)C1 (stereo not drawn)	-1	0	72*	2	-1	34*	-15	Scp1 DSF=-6
C[C@]12CC[C@H](O)C[C@@H]1CC[C@@H]1[C@@H]2CC[C@@]2(C)[C@H]1CCC(=O)[C@]21CCCO1	·	0	82*	·	2	-19	-16
Cc1cc(C)c(C)c(OCCn2ccnc2)c1	-2	0	-4	-1	-3	·	·
O=C(O)CN1C(=O)/C(=C2\C(=O)N(Cc3ccccc3Cl)c3ccccc32)SC1=S	-1	9	82*	3	52*	62*	-20	Scp1 DSF=16*
Cc1ccc(S(=O)(=O)N2CCN(C(=O)/C=C/c3ccco3)CC2)cc1	-1	3	71*	1	3	71*	-4	Scp1 DSF=-4
CC1CCc2nc3ccccc3c(C(=O)OCC(=O)N3CCc4ccccc43)c2C1 (stereo not drawn)	-1	5	50*	1	1	-20	-17
CC(=O)c1ccc(NC(=O)c2noc3c2CCC3)cc1	-1	1	62*	0	1	54*	-13	Scp1 DSF=-1
C[n+]1cnn2c1SCC1(COC1)C2	-7	-3	104*	1	-1	-12	-15
O=C(O)CP(=O)(O)O	-8	-2	-11	9	-2	·	·
Cc1cc(C)c(C)c(S(=O)(=O)N2CCC(C(=O)N3CCCCCCC3)CC2)c1C	5	3	-6	2	2	·	·
CCOc1c(Br)cc(Br)cc1/C=C1\SC(N)=NC1=O	·	0	85*	·	2	9	-13
O=C(CCCCCn1c(SCc2ccncc2)nc2ccccc2c1=O)NCc1ccco1	1	22	56*	2	2	32*	-10	Scp1 DSF=-13
CN(CCCC1CCCC1)C(=O)c1cc(COc2ccc(F)c(F)c2)on1	3	5	63*	0	4	-6	-7
CC(Oc1ccc(Cl)cc1Cl)C(=O)NNC(=O)[C@@H]1CCCC[C@@H]1C(=O)O (stereo partly drawn)	-2	-1	-8	2	-2	·	·
Cc1cccc(C(=O)OCC(=O)c2ccc(CC(=O)N3CCOCC3)s2)c1C	1	5	85*	3	3	60*	-19	Scp1 DSF=4
O=C(CSc1nnc(COc2ccc(Br)cc2)o1)NC1CCCCC1	-1	0	-3	3	1	·	·
O=C(NC1CCCC1)C(c1ccncc1)N(C(=O)c1csnn1)c1cccc(F)c1 (stereo not drawn)	0	-2	-2	2	-1	·	·
Cc1ccc(S(=O)(=O)N(CC(=O)N/N=C/c2ccco2)Cc2ccccc2)cc1	-2	0	-6	2	3	·	·
c1ccc(-c2n[nH]c(-c3ccccn3)n2)cc1	-5	-1	-4	3	-4	·	·
COCCOC(=O)C1=C(C)NC(SCC(=O)NC(C)(C)C)=C(C#N)C1c1ccco1 (stereo not drawn)	·	0	-2	·	-1	·	·
O=C(Cn1ccc([N+](=O)[O-])n1)NCC1CCCO1 (stereo not drawn)	·	-1	-2	·	-1	·	·
COc1ccc(C2CC(=O)Oc3cc(O)cc(O)c32)cc1 (stereo not drawn)	-3	0	-13	7	-3	·	·
O=C(COc1ccc([N+](=O)[O-])cc1)NCc1cccnc1	-4	-2	-7	1	2	·	·
